The text below walks through data of ChEMBL document CHEMBL5696442, “Discovery of type II inhibitors of TGFβ-activated kinase 1 (TAK1) and mitogen-activated protein kinase kinase kinase kinase 2 (MAP4K2)” (J Med Chem, 2015).

What all share (type): cell-based
Experiment [1] deals with Cyclin-dependent kinase 6 (Homo sapiens) (UniProt Q00534). Kind of experiment: Inhibition of CDK6 Lys2 labeling site in human A-375 cells at 5 uM by KiNativ Profiling analysis relative to control. In outline: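 Intact A375 melanoma cells were treated with compound at 5 or 0.5 μM, then lysed. Lysate kinases were labeled with a lysine-reactive ATP or ADP-biotin probe (KiNativ). Inhibition is read as protection of each kinase labeling site from probe labeling.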
Chain of Cyclin-dependent kinase 6 (Homo sapiens) (Q00534 whole entry): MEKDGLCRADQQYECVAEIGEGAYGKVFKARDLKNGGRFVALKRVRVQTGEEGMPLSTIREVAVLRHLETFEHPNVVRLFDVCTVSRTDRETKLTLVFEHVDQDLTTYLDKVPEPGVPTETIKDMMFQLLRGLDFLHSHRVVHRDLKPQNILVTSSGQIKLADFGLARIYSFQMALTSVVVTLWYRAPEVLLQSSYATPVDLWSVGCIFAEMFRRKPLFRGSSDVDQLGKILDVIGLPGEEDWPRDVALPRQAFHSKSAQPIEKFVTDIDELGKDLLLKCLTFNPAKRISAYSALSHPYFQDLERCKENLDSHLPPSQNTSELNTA

The target of experiment [2] is Cyclin-dependent kinase 11B (Homo sapiens) (UniProt P21127). The experiment is described as follows: Inhibition of CDK11 Lys2 labeling site in human A-375 cells at 5 uM by KiNativ Profiling analysis relative to control. The method in brief: (§1)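 Live A375 melanoma cells were treated with compound at 5 or 0.5 μM. The cells were then lysed, and the lysates were labeled with a lysine-reactive ATP or ADP-biotin acyl probe (KiNativ). Inhibition is the compound's protection of each kinase labeling-site peptide from probe labeling, relative to untreated control.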
Chain of Cyclin-dependent kinase 11B (Homo sapiens) (P21127 whole entry): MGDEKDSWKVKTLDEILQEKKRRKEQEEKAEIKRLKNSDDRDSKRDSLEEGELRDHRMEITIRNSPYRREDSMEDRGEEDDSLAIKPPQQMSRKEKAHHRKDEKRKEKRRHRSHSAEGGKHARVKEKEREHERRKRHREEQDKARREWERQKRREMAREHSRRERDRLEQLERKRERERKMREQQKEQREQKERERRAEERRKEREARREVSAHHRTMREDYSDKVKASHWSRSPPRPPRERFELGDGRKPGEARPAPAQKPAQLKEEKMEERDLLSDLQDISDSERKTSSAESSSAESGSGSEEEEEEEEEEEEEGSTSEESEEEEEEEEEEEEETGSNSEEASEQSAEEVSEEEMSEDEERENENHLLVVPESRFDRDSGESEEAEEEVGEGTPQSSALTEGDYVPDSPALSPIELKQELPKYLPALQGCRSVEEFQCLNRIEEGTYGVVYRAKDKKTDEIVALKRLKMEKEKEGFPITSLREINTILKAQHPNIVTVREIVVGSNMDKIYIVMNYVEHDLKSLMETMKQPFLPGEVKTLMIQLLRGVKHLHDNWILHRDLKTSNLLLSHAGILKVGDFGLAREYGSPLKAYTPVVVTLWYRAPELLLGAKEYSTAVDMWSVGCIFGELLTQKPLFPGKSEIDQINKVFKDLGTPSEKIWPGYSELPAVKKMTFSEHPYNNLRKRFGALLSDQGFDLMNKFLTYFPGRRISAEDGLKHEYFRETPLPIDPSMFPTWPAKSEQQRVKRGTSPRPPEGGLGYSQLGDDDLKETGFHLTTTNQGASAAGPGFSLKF

The target of experiment [3] is Serine/threonine-protein kinase WNK1 (Homo sapiens) (UniProt Q9H4A3). Kind of experiment: Inhibition of Wnk1 Lys2 labeling site in human A-375 cells at 0.5 uM by KiNativ Profiling analysis relative to control.
Chain of Serine/threonine-protein kinase WNK1 (Homo sapiens) (Q9H4A3 whole entry, looked up): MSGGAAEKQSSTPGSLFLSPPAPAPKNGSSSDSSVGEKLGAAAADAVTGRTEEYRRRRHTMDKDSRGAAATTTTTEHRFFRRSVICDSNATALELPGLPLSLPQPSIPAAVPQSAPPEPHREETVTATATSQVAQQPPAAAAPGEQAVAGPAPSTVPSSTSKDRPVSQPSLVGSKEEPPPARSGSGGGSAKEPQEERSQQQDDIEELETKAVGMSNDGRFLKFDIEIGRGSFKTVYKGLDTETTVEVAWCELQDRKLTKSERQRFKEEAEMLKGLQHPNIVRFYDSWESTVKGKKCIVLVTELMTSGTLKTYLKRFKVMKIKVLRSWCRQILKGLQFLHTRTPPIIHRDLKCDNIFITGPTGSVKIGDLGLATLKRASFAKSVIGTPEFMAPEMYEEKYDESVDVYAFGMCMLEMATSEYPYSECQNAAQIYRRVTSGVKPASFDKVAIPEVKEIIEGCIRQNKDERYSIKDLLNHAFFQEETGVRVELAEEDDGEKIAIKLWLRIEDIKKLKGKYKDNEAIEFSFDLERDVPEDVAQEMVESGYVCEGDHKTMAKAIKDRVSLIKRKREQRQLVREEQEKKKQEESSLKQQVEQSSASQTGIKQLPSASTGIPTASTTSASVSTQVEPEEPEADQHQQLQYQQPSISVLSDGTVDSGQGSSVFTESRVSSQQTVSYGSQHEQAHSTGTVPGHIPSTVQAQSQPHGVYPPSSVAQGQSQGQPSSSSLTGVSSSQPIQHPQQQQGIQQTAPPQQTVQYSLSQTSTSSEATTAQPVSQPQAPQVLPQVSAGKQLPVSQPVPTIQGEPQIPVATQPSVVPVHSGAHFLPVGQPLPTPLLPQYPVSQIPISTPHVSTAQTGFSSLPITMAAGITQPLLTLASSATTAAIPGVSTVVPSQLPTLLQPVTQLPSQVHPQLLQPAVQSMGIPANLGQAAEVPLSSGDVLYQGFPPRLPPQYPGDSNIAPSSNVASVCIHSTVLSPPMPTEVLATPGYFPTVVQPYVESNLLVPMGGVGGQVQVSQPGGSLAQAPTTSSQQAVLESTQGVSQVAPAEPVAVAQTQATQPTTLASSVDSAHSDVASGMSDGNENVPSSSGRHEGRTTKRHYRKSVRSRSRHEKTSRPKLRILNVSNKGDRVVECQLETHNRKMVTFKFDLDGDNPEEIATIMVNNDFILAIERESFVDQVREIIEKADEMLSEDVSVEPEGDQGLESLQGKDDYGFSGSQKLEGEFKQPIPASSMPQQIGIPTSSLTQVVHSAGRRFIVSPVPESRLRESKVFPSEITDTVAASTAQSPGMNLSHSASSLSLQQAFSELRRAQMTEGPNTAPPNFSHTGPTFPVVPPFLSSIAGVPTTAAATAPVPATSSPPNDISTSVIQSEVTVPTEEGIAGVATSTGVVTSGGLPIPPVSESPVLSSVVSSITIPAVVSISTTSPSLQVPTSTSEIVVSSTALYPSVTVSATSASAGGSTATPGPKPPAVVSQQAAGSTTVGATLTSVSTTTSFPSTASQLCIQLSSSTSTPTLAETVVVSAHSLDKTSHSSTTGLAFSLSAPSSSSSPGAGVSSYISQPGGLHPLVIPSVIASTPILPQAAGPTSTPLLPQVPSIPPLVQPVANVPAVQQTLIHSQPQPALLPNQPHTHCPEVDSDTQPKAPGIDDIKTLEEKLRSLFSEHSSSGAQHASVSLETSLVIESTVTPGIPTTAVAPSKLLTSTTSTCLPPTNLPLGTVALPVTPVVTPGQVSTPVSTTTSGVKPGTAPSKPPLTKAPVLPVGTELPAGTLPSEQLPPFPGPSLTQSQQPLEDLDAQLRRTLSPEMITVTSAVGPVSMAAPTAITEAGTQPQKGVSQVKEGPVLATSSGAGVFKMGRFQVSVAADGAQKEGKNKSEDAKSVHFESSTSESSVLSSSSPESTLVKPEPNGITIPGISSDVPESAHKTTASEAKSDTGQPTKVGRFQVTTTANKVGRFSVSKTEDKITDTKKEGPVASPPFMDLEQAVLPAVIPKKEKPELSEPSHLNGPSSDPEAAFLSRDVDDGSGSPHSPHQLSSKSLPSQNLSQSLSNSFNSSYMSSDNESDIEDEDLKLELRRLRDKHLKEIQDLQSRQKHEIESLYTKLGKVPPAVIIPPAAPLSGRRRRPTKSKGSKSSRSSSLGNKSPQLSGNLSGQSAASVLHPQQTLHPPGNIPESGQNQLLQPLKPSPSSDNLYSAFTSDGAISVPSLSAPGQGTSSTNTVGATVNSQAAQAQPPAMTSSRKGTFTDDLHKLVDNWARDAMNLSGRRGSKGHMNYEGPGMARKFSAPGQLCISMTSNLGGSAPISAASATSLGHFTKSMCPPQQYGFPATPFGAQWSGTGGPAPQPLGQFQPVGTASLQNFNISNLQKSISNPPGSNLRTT
Experiment [4] has as its target Serine/threonine-protein kinase 32C (Homo sapiens) (UniProt Q86UX6). The experiment is described as follows: Inhibition of YANK3 Lys2 labeling site in human A-375 cells at 5 uM by KiNativ Profiling analysis relative to control.
Experiment [5] addresses T1, Inhibitor of nuclear factor kappa-B kinase subunit epsilon (Homo sapiens) (UniProt Q14164).
T1 sequence (whole entry): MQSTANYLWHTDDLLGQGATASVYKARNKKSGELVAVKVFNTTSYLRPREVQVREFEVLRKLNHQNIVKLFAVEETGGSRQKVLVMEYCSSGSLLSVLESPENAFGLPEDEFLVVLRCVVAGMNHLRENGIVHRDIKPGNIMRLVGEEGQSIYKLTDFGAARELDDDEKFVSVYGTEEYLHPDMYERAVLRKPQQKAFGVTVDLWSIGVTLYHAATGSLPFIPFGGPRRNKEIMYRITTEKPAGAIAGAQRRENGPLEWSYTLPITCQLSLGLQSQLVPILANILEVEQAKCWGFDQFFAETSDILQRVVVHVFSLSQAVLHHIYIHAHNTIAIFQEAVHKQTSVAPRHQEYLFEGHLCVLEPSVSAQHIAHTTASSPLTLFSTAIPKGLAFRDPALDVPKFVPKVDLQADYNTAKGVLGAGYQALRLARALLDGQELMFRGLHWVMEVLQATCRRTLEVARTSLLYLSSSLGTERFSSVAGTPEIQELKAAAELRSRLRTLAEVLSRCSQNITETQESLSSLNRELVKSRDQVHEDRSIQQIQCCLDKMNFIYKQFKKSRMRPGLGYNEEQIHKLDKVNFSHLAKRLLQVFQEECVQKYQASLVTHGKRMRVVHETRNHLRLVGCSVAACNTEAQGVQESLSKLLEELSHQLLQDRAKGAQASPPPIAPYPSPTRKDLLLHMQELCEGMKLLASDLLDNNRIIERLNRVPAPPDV
Kind of experiment: Inhibition of IKKe Lys2 labeling site in human A-375 cells at 0.5 uM by KiNativ Profiling analysis relative to control.

In experiment [6] the target is T2, Serine/threonine-protein kinase Chk1 (Homo sapiens) (UniProt O14757).
T2 sequence (whole entry): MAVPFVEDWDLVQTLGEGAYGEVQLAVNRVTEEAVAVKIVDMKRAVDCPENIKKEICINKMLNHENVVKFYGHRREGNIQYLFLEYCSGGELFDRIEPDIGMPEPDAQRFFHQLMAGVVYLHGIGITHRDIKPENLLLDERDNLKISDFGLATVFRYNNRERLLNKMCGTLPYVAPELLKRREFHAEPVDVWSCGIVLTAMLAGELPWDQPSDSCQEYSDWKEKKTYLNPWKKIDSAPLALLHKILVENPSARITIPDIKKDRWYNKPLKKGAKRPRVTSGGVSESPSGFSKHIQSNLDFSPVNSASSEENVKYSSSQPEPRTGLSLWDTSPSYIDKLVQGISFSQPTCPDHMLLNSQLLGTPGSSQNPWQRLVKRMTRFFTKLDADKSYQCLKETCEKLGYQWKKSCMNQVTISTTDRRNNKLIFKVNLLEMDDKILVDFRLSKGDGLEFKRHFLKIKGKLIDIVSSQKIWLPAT
The experiment is described as follows: Inhibition of CHK1 Lys2 labeling site harbouring DIKPENLLLDERDNLK in human A-375 cells at 0.05 uM by KiNativ Profiling analysis relative to control.

Experiment [7] concerns the target Calcium/calmodulin-dependent protein kinase kinase 2 (Homo sapiens) (UniProt Q96RR4). The experiment is described as follows: Inhibition of CaMKK2 Lys2 labeling site in human A-375 cells at 5 uM by KiNativ Profiling analysis relative to control. The method in brief: as §1
Experiment [8] deals with Mitogen-activated protein kinase 14 (Homo sapiens, UniProt Q16539). The experiment is described as follows: Inhibition of p38 alpha in human A-375 cells at 0.5 uM by KiNativ Profiling analysis relative to control.
Chain of Mitogen-activated protein kinase 14 (Q16539 whole entry): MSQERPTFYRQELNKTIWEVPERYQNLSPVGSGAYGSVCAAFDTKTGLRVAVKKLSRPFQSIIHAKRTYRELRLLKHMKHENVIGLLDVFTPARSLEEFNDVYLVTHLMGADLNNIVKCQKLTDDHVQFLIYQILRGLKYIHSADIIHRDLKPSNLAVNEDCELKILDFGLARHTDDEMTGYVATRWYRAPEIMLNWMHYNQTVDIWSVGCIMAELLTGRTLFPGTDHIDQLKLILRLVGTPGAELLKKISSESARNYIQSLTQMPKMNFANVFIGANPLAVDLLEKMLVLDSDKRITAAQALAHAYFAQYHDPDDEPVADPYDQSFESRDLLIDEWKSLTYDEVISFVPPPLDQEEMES
The target of experiment [9] is T3, Kinase suppressor of Ras 2 (Homo sapiens) (UniProt Q6VAB6).
T3 sequence (whole entry): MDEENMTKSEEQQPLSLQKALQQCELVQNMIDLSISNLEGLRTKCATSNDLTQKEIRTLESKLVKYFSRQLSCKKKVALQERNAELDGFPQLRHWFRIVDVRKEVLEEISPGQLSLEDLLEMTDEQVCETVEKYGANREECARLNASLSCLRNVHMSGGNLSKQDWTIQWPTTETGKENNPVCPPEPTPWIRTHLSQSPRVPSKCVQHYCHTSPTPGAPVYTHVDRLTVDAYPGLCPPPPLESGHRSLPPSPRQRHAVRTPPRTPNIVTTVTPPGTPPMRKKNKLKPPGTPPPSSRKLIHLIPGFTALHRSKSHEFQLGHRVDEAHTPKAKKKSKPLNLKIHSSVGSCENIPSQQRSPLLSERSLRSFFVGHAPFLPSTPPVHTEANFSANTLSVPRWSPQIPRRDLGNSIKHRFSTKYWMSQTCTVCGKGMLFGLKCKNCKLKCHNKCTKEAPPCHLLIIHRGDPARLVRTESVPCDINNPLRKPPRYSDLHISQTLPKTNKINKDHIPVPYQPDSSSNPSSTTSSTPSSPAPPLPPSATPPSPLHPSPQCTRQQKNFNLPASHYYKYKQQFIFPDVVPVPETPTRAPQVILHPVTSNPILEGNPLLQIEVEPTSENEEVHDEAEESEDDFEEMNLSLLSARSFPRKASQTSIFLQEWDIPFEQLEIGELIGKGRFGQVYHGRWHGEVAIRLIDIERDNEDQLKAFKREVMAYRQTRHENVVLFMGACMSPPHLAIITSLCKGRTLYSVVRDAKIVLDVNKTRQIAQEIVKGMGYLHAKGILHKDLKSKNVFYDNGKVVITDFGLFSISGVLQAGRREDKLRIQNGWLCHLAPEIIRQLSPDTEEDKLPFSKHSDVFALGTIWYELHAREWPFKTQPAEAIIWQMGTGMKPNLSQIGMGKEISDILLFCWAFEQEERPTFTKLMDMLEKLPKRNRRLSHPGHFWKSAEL
The experiment is described as follows: Inhibition of KSR2 ACT labeling site in human A-375 cells at 5 uM by KiNativ Profiling analysis relative to control.

Chain of Calcium/calmodulin-dependent protein kinase kinase 2 (Homo sapiens) (Q96RR4 2-588 limits assumed): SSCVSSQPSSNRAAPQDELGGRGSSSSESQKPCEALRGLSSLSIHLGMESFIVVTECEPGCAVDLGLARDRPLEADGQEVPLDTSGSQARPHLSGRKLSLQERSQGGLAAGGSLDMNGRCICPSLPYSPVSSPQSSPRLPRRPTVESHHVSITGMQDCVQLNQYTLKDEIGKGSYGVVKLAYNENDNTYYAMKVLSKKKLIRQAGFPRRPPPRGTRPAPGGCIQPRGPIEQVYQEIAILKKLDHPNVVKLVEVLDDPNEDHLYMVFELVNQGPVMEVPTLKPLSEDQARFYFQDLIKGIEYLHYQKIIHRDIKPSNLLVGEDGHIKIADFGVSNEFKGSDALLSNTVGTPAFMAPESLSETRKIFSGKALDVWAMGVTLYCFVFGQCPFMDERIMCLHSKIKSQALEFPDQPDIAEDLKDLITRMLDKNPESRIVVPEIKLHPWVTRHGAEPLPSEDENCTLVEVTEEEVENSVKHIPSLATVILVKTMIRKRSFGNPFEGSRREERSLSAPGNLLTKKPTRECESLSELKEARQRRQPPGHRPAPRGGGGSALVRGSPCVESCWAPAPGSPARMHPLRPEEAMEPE
Chain of Serine/threonine-protein kinase 32C (Homo sapiens) (Q86UX6 whole entry): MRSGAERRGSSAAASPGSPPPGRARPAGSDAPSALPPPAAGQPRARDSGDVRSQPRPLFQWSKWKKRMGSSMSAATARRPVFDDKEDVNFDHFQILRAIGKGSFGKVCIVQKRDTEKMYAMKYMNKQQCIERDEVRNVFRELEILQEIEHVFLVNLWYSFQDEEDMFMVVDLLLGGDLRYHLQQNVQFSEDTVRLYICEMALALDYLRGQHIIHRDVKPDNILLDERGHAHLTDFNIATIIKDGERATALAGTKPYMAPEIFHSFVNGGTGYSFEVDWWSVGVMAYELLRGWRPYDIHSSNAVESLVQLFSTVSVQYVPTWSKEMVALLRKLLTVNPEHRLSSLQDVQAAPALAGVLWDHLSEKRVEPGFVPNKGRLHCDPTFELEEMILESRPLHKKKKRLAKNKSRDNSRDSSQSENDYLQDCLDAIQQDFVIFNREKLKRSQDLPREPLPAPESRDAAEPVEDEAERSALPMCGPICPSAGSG

On to `CCN1CCN(Cc2ccc(NC(=O)c3ccc(C)c(/C=C/c4cnc5[nH]ccc5c4OC)c3)cc2C(F)(F)F)CC1`, for which the inhibition (commonly the change of the read-out against control, counted positive when it falls) in experiment [1] was -2.3%; in [2], 16.9%; in experiment [3], 7.9%; in [4] it was 12.7%; in experiment [5], 16.9%; in experiment [6] it was 2.9%. Besides, the inhibition was 3.9% in experiment [7], 69.2% in experiment [8] and 12.2% in experiment [9].
On to `CCN1CCN(Cc2ccc(NC(=O)c3ccc(C)c(Oc4ccnc5[nH]ccc45)c3)cc2C(F)(F)F)CC1`, for which the inhibition is 6.8% in experiment [1]; 18% in experiment [2]; -3% in experiment [3]; 16.2% in experiment [4]; 35.7% in [5]; 47.1% in experiment [6]. Also, the inhibition was found to be 34.8% in experiment [7], 51.9% in experiment [8] and 32.1% in experiment [9].
